pIC50: −log10 of the molar value. The source made the active and inactive calls. No cut-off for these calls is given here.
Legend:
Plasmodium falciparum [1] = assay: Antiplasmodial activity against Plasmodium falciparum Dd2 infected in […] after 72 hrs by SYBR green assay; assay type: functional, organism-based; settings: Dd2, 72 h
[2] = Clearance in mouse liver microsomes by LC-MS/MS analysis; assay type: ADME, Microsome
Summary of the method: (§1)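 Liver microsome incubation. Predicted clearance is derived from a well-stirred model corrected for microsomal and protein binding.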

Plasmodium falciparum [3] = assay: Antiplasmodial activity against Plasmodium falciparum 3D7 infected in […] after 72 hrs by SYBR green assay; assay type: functional, organism-based; settings: 3D7, 72 h
Plasmodium berghei = assay: Inhibition of Plasmodium berghei DHODH after 20 mins by 2,6-dichloroindophenol-reduction based assay
[4] = Clearance in human liver microsomes by LC-MS/MS analysis; assay type: ADME, Microsome; summary of the method: as §1
[5] = target: Dihydroorotate dehydrogenase (quinone), mitochondrial (Homo sapiens, UniProt Q02127); assay: Inhibition of human DHODH after 20 mins by 2,6-dichloroindophenol-reduction based assay
Sequence of Dihydroorotate dehydrogenase (quinone), mitochondrial (Q02127 whole entry): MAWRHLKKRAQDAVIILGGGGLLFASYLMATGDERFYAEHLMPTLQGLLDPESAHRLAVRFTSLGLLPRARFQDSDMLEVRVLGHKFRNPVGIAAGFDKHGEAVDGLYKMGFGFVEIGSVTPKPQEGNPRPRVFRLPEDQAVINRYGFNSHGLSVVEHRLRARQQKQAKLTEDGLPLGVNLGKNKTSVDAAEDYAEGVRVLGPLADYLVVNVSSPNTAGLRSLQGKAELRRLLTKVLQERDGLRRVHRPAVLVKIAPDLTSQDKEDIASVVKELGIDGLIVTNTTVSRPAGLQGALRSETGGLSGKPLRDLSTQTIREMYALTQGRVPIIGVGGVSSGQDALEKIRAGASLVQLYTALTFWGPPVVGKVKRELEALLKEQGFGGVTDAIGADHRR

Plasmodium vivax = assay: Inhibition of Plasmodium vivax DHODH after 20 mins by 2,6-dichloroindophenol-reduction based assay
[6] = target: T1, Dihydroorotate dehydrogenase (Plasmodium falciparum, UniProt Q54A96); assay: Inhibition of Plasmodium falciparum DHODH after 20 mins by 2,6-dichloroindophenol-reduction based assay
T1 sequence (Q54A96 whole entry): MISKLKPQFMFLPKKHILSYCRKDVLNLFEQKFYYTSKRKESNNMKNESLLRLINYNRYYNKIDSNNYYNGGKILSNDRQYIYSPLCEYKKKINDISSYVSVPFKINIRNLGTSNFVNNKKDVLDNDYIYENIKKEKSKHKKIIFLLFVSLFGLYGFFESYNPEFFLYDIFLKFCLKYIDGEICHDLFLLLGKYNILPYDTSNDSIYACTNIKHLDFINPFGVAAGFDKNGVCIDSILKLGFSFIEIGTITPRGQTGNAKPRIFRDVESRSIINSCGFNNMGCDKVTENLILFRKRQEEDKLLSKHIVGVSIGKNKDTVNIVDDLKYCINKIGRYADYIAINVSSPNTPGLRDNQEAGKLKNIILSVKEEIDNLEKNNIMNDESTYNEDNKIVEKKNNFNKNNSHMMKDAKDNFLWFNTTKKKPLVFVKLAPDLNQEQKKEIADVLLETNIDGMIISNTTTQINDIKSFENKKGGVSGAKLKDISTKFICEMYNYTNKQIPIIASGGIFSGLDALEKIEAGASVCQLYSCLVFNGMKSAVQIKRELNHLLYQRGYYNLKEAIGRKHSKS

[7] = Cytotoxicity against human RPTEC after 4 days by alamar blue assay; assay type: cell-based; settings: RPTEC cells, read-out: LC50

Row | Compound | pIC50 (Plasmodium falciparum [1]) | CLhep predicted [2] [mL/min/kg] | pIC50 (Plasmodium falciparum [3]) | inhibition (Plasmodium berghei) | CLhep predicted [4] [mL/min/kg] | pIC50 [5] | inhibition (Plasmodium vivax) | pIC50 [6] | CC50 at 96 h [7] [µM]
1 | O=C(NC1CC1)c1ccc(-n2cnc3c(Cl)cc(F)cc32)s1 | 7.74 | > 72 | 8.10 | Active | 7 | 5.25 | Active | 7.46 | –
2 | Cc1cc(F)c2nc(C)n(-c3ccc(C(=O)NC4CC4)s3)c2c1 | 7.77 | > 72 | 8.00 | Active | 12 | – | Active | 7.49 | –
3 | Cc1nc2c(OCC(F)F)cccc2n1-c1ccc(C(=O)NC2CC2)s1 | 6.95 | – | 6.89 | Active | – | – | Active | 7.55 | –
4 | Cc1nc2ccc(OC(F)(F)F)cc2n1-c1ccc(C(=O)NC2CC2)s1 | 7.28 | 41 | 7.44 | Active | 10 | – | Active | 7.28 | –
5 | Cc1nc2ccc(F)cc2n1-c1ccc(C(=O)NC2CC2)s1 | 6.95 | > 72 | 7.03 | Active | < 4 | – | Active | 6.95 | –
6 | O=C(NC1CC1)c1ccc(-n2c(=O)[nH]c3ccccc32)s1 | < 5.30 | – | < 5.30 | – | – | – | – | < 4.52 | –
7 | O=C(NC1CC1)c1ccc(-n2cnc3c(F)cccc32)s1 | 8.10 | > 72 | 7.77 | Active | 10 | 4.83 | Active | 7.21 | –
8 | CNC(=O)c1ccc(-n2cnc3ccccc32)s1 | 6.38 | – | 6.55 | – | – | – | – | 5.97 | > 62
9 | Cc1nc2cc(C(F)(F)F)ccc2n1-c1ccc(C(=O)NC2CC2)s1 | 7.55 | > 72 | 7.70 | Active | 4 | – | Active | 7.55 | –
10 | CN(C)C(=O)c1ccc(-n2cnc3ccccc32)s1 | < 4.40 | – | < 4.40 | – | – | – | – | < 4.52 | –
11 | Cc1ccc2c(c1)nc(C)n2-c1ccc(C(=O)NC2CC2)s1 | 6.89 | > 72 | 7.06 | Active | 8 | – | Active | 7.25 | –
12 | Cc1nc2ccccc2n1-c1ccc(C(=O)NC2CC2)s1 | 6.96 | – | 7.05 | – | – | – | – | 7.10 | > 62
13 | Cc1cccc2nc(C)n(-c3ccc(C(=O)NC4CC4)s3)c12 | 6.54 | > 72 | 6.84 | Active | 6 | – | Active | 6.22 | –
14 | Cc1nc2c(F)cccc2n1-c1ccc(C(=O)NC2CC2)s1 | 8.22 | 37 | 8.10 | Active | < 4 | – | Active | 7.47 | –
15 | Cc1nc2c(Cl)cccc2n1-c1ccc(C(=O)NC2CC2)s1 | 8.22 | 19 | 8.30 | Active | < 4 | – | Active | 7.68 | –
16 | Cc1nc2ccc(C(F)(F)F)cc2n1-c1ccc(C(=O)NC2CC2)s1 | 7.02 | 68 | 7.25 | Active | 8 | – | Active | 7.04 | –
17 | CCc1nc2ccccc2n1-c1ccc(C(=O)NC2CC2)s1 | 6.74 | – | 6.92 | – | – | – | – | 6.96 | > 62

Row | Compound | pIC50 (Plasmodium falciparum [1]) | CLhep predicted [2] [mL/min/kg] | pIC50 (Plasmodium falciparum [3]) | inhibition (Plasmodium berghei) | CLhep predicted [4] [mL/min/kg] | pIC50 [5] | inhibition (Plasmodium vivax) | pIC50 [6] | CC50 at 96 h [7] [µM]
18 | CN(C)c1nc2ccccc2n1-c1ccc(C(=O)NC2CC2)s1 | < 6.00 | – | < 6.00 | – | – | – | – | 5.25 | > 62
19 | CCNC(=O)c1ccc(-n2cnc3ccccc32)s1 | 6.82 | – | 7.00 | – | – | – | – | 6.85 | > 62
20 | O=C(NC1CC1)c1ccc(-n2cnc3ccccc32)s1 | 7.05 | – | 7.10 | – | – | – | – | 7.22 | > 62
21 | O=C(NC1CCCC1)c1ccc(-n2cnc3ccccc32)s1 | 5.26 | – | 5.36 | – | – | – | – | 5.60 | –
22 | NC(=O)c1ccc(-n2cnc3ccccc32)s1 | < 4.52 | – | < 4.40 | – | – | – | – | < 4.52 | –
23 | O=C(NC1CCC1)c1ccc(-n2cnc3ccccc32)s1 | 6.36 | – | 6.39 | – | – | – | – | 6.38 | > 62
24 | O=C(NC1CC1)c1ccc(-n2cnc3cc(C(F)(F)F)ccc32)s1 | 7.92 | > 72 | 7.92 | Active | 8 | 4.76 | Active | 7.72 | –
25 | Cc1nc2c(Br)cccc2n1-c1ccc(C(=O)NC2CC2)s1 | 8.15 | 26 | 8.40 | Active | 5 | – | Active | 7.68 | –
26 | Cc1cc(F)c2c(c1)ncn2-c1ccc(C(=O)NC2CC2)s1 | 7.22 | > 72 | 7.44 | Active | 11 | 5.14 | Active | 7.02 | –
27 | Cc1ccc2nc(C)n(-c3ccc(C(=O)NC4CC4)s3)c2c1 | 7.13 | > 72 | 7.48 | Active | 10 | – | Active | 7.25 | –
28 | Cc1cccc2c1nc(C)n2-c1ccc(C(=O)NC2CC2)s1 | 7.66 | 66 | 8.00 | Active | 10 | – | Active | 7.41 | –
29 | CC(C)NC(=O)c1ccc(-n2cnc3ccccc32)s1 | 6.09 | – | 6.25 | – | – | – | – | 6.17 | > 62
30 | Cc1cc(F)c2ncn(-c3ccc(C(=O)NC4CC4)s3)c2c1 | 8.40 | > 72 | 8.40 | Active | 10 | 5.51 | Active | 7.77 | –
31 | Cc1nc2cc(Cl)ccc2n1-c1ccc(C(=O)NC2CC2)s1 | 6.99 | – | 7.11 | Active | – | – | Active | 7.31 | –
32 | CCCCNC(=O)c1ccc(-n2cnc3ccccc32)s1 | 5.14 | – | < 4.70 | – | – | < 4.52 | – | – | –
33 | Cc1nc2c(N(C)C)cccc2n1-c1ccc(C(=O)NC2CC2)s1 | 6.80 | – | 7.12 | Active | – | – | Active | 6.74 | –
34 | Cc1nc2c(Cl)cc(F)cc2n1-c1ccc(C(=O)NC2CC2)s1 | 7.89 | 42 | 7.92 | Active | 5 | < 4.52 | Active | 7.60 | –
